Assay results taken from ChEMBL document CHEMBL1135739, “Radiolabeled amino acids for tumor imaging with PET: radiosynthesis and biological evaluation of 2-amino-3-[18F]fluoro-2-methylpropanoic acid and 3-[18F]fluoro-2-methyl-2-(methylamino)propanoic acid” (J Med Chem, 2002).

Experiments:
Rattus norvegicus [1] = species on record: Rattus norvegicus; assay: Radioactivity distribution in kidney of normal fischer rat after injection of [18F]fluoro-2-methylpropanoic acid after 120 min.; type: ADME, organism-based; settings: in vivo, 2 h
Method in brief: (§1)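 Normal male Fischer 344 rats (200–250 g), anesthetized with i.m. ketamine:xylazine (1:1), got ~85 μCi of tracer in 0.3 mL sterile water i.v. via tail-vein catheter. Groups of four were killed at 5, 30, 60 or 120 min. Tissues were weighed and gamma-counted against dose standards, and counts were decay-corrected to %ID/g. Results are mean ± standard error (n = 4), compared by one-way ANOVA.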

Rattus norvegicus [2] = species on record: Rattus norvegicus; assay: Radioactivity distribution in kidney of normal fischer rat after injection of [18F]fluoro-2-methylpropanoic acid after 30 min.; type: ADME, organism-based; settings: in vivo, 0.5 h; method in brief: as §1
Rattus norvegicus [3] = species on record: Rattus norvegicus; assay: Radioactivity distribution in kidney of normal fischer rat after injection of [18F]fluoro-2-methylpropanoic acid after 60 min.; type: ADME, organism-based; settings: in vivo, 1 h
Method in brief: (§2)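 Male Fischer 344 rats (200–250 g), fed ad libitum, anesthetized with intramuscular ketamine:xylazine (1:1, 0.1 mL/100 g). About 85 μCi tracer in 0.3 mL sterile water was given by tail-vein catheter. Groups of four were killed at 5, 30, 60 or 120 min. Tissues were weighed and gamma-counted against dose standards, decay-corrected, and expressed as %ID/g (mean ± standard error).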

Rattus norvegicus [4] = species on record: Rattus norvegicus; assay: Radioactivity distribution in kidney of tumor-bearing fischer rat after injection of [18F]fluoro-2-methylpropanoic acid after 120 min; type: ADME, organism-based; settings: in vivo, 2 h
Method in brief: (§3)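 Male Fischer 344 rats carried intracranial 9L gliosarcoma, stereotactically implanted (4×10^4 cells) and used 17–19 days later. Awake, restrained animals received about 35 μCi tracer in 0.3 mL sterile water via the tail vein and were killed at 5, 60 or 120 min (n = 4–5). Tissues were weighed, gamma-counted, decay-corrected and reported as %ID/g ± standard error.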

Rattus norvegicus [5] = species on record: Rattus norvegicus; assay: Radioactivity distribution in kidney of tumor-bearing fischer rat after injection of [18F]fluoro-2-methylpropanoic acid after 5 min; type: ADME, organism-based; settings: in vivo; method in brief: as §3
Rattus norvegicus [6] = species on record: Rattus norvegicus; assay: Radioactivity distribution in muscle of tumor-bearing fischer rat after injection of [18F]fluoro-2-methylpropanoic acid after 60 min; type: ADME, organism-based, Muscle tissue; settings: in vivo, 1 h; method in brief: as §3
Rattus norvegicus [7] = species on record: Rattus norvegicus; assay: Radioactivity distribution in blood of normal fischer rat after injection of [18F]fluoro-2-methylpropanoic acid after 120 min.; type: ADME, organism-based; settings: in vivo, 2 h; method in brief: as §1
Rattus norvegicus [8] = species on record: Rattus norvegicus; assay: Radioactivity distribution in brain of normal fischer rat after injection of [18F]fluoro-2-methylpropanoic acid after 120 min.; type: ADME, organism-based; settings: in vivo, 2 h; method in brief: as §1
Rattus norvegicus [9] = species on record: Rattus norvegicus; assay: Radioactivity distribution in brain of normal fischer rat after injection of [18F]fluoro-2-methylpropanoic acid after 5 min.; type: ADME, organism-based; settings: in vivo; method in brief: as §1
Rattus norvegicus [10] = species on record: Rattus norvegicus; assay: Radioactivity distribution in spleen of normal fischer rat after injection of [18F]fluoro-2-methylpropanoic acid after 5 min.; type: ADME, organism-based; settings: in vivo
Method in brief: (§4)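 Male Fischer 344 rats (200–250 g), fed ad libitum, under intramuscular ketamine:xylazine anesthesia, got ~85 μCi radiotracer in 0.3 mL sterile water by tail-vein catheter. Groups of four were killed at 5, 30, 60 or 120 min. Dissected tissues were weighed and gamma-counted with dose standards. Counts were decay-corrected and given as %ID/g, mean ± standard error. Tissues were compared by one-way ANOVA.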

Rattus norvegicus [11] = species on record: Rattus norvegicus; assay: Radioactivity distribution in spleen of tumor-bearing fischer rat after injection of [18F]fluoro-2-methylpropanoic acid after 5 min; type: ADME, organism-based; settings: in vivo
Method in brief: (§5)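 Male Fischer rats had 4×10^4 9L gliosarcoma cells implanted stereotactically into the brain, 3 mm right of midline, 1 mm anterior to bregma, 5 mm deep. They were used 17–19 days later. Awake, restrained rats got ~35 μCi in 0.3 mL sterile water by tail vein and were killed at 5, 60 or 120 min. Tissues, tumor and contralateral brain were gamma-counted, decay-corrected, as %ID/g, mean ± SE, n = 4–5.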

Rattus norvegicus [12] = species on record: Rattus norvegicus; assay: Radioactivity distribution in pancreas of tumor-bearing fischer rat after injection of [18F]-fluoro-2-methylpropanoic acid after 60 min; type: ADME, organism-based; settings: in vivo, 1 h; method in brief: as §3
Rattus norvegicus [13] = species on record: Rattus norvegicus; assay: Radioactivity distribution in liver of tumor-bearing fischer rat after injection of [18F]fluoro-2-methylpropanoic acid after 60 min; type: ADME, organism-based; settings: in vivo, 1 h; method in brief: as §3
Rattus norvegicus [14] = species on record: Rattus norvegicus; assay: Radioactivity distribution in spleen of normal fischer rat after injection of [18F]fluoro-2-methylpropanoic acid after 120 min.; type: ADME, organism-based; settings: in vivo, 2 h; method in brief: as §4
Rattus norvegicus [15] = species on record: Rattus norvegicus; assay: Radioactivity distribution in testis of normal fischer rat after injection of [18F]fluoro-2-methylpropanoic acid after 30 min.; type: ADME, organism-based; settings: in vivo, 0.5 h; method in brief: as §4
Rattus norvegicus [16] = species on record: Rattus norvegicus; assay: Radioactivity distribution in testis of normal fischer rat after injection of [18F]fluoro-2-methylpropanoic acid after 5 min.; type: ADME, organism-based; settings: in vivo; method in brief: as §4
Rattus norvegicus [17] = species on record: Rattus norvegicus; assay: Radioactivity distribution in lung of normal fischer rat after injection of [18F]fluoro-2-methylpropanoic acid after 120 min.; type: ADME, organism-based; settings: in vivo, 2 h; method in brief: as §2
Rattus norvegicus [18] = species on record: Rattus norvegicus; assay: Radioactivity distribution in lung of normal fischer rat after injection of [18F]fluoro-2-methylpropanoic acid after 5 min.; type: ADME, organism-based; settings: in vivo; method in brief: as §2
Rattus norvegicus [19] = species on record: Rattus norvegicus; assay: Radioactivity distribution in pancreas of normal fischer rat after injection of [18F]fluoro-2-methylpropanoic acid after 30 min.; type: ADME, organism-based; settings: in vivo, 0.5 h; method in brief: as §2
Rattus norvegicus [20] = species on record: Rattus norvegicus; assay: Radioactivity distribution in muscle of normal fischer rat after injection of [18F]fluoro-2-methylpropanoic acid after 120 min.; type: ADME, organism-based, Muscle tissue; settings: in vivo, 2 h; method in brief: as §2
Rattus norvegicus [21] = species on record: Rattus norvegicus; assay: Radioactivity distribution in muscle of normal fischer rat after injection of [18F]-fluoro-2-methylpropanoic acid after 5 min.; type: ADME, organism-based, Muscle tissue; settings: in vivo; method in brief: as §2
Rattus norvegicus [22] = species on record: Rattus norvegicus; assay: Radioactivity distribution in testis of tumor-bearing fischer rat after injection of [18F]fluoro-2-methylpropanoic acid after 60 min; type: ADME, organism-based; settings: in vivo, 1 h; method in brief: as §5
Rattus norvegicus [23] = species on record: Rattus norvegicus; assay: Radioactivity distribution in lung of tumor-bearing fischer rat after injection of [18F]-fluoro-2-methylpropanoic acid after 5 min; type: ADME, organism-based; settings: in vivo; method in brief: as §3
Rattus norvegicus [24] = species on record: Rattus norvegicus; assay: Radioactivity distribution in bone of normal fischer rat after injection of [18F]fluoro-2-methylpropanoic acid after 5 min.; type: ADME, organism-based, Bone element; settings: in vivo; method in brief: as §1
Rattus norvegicus [25] = species on record: Rattus norvegicus; assay: Radioactivity distribution in bone of tumor-bearing fischer rat after injection of [18F]fluoro-2-methylpropanoic acid after 5 min; type: ADME, organism-based, Bone element; settings: in vivo
Method in brief: (§6)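 Male Fischer 344 rats carried intracranial 9L gliosarcoma, implanted stereotactically (4×10^4 cells) and used 17–19 days later. Awake restrained rats got ~35 μCi of tracer in 0.3 mL sterile water by tail-vein injection and were killed at 5, 60 or 120 min. Tissues were weighed and gamma-counted, and counts were decay-corrected to %ID/g. Results are mean ± standard error; n = 4 at 5 and 120 min, n = 5 at 60 min.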

Rattus norvegicus [26] = species on record: Rattus norvegicus; assay: Radioactivity distribution in heart of normal fischer rat after injection of [18F]fluoro-2-methylpropanoic acid after 120 min.; type: ADME, organism-based; settings: in vivo, 2 h; method in brief: as §1
Rattus norvegicus [27] = species on record: Rattus norvegicus; assay: Radioactivity distribution in heart of normal fischer rat after injection of [18F]-fluoro-2-methylpropanoic acid after 60 min.; type: ADME, organism-based; settings: in vivo, 1 h; method in brief: as §1
Rattus norvegicus [28] = species on record: Rattus norvegicus; assay: Radioactivity distribution in blood of tumor-bearing fischer rat after injection of [18F]fluoro-2-methylpropanoic acid after 60 min; type: ADME, organism-based; settings: in vivo, 1 h; method in brief: as §6
Rattus norvegicus [29] = species on record: Rattus norvegicus; assay: Radioactivity distribution in heart of tumor-bearing fischer rat after injection of [18F]fluoro-2-methylpropanoic acid after 5 min; type: ADME, organism-based; settings: in vivo; method in brief: as §6
Rattus norvegicus [30] = species on record: Rattus norvegicus; assay: Radioactivity distribution in liver of normal fischer rat after injection of [18F]fluoro-2-methylpropanoic acid after 5 min.; type: ADME, organism-based; settings: in vivo; method in brief: as §2
Rattus norvegicus [31] = species on record: Rattus norvegicus; assay: Radioactivity distribution in liver of tumor-bearing fischer rat after injection of [18F]fluoro-2-methylpropanoic acid after 5 min; type: ADME, organism-based; settings: in vivo; method in brief: as §3
Rattus norvegicus [32] = species on record: Rattus norvegicus; assay: Radioactivity distribution in brain of tumor-bearing fischer rat after injection of [18F]fluoro-2-methylpropanoic acid after 60 min; type: ADME, organism-based; settings: in vivo, 1 h; method in brief: as §6
Rattus norvegicus [33] = species on record: Rattus norvegicus; assay: Radioactivity distribution in tumor of tumor-bearing fischer rat after injection of [18F]fluoro-2-methylpropanoic acid after 120 min; type: ADME, organism-based; settings: in vivo, 2 h; method in brief: as §5
Rattus norvegicus [34] = species on record: Rattus norvegicus; assay: Radioactivity distribution in blood of tumor-bearing fischer rat after injection of [18F]fluoro-2-methylpropanoic acid after 120 min; type: ADME, organism-based; settings: in vivo, 2 h; method in brief: as §6

## CC(N)(C[18F])C(=O)O.Cl (centres undefined)
Rattus norvegicus [1]
  ID/g: 2.97%
Rattus norvegicus [2]
  ID/g: 5.59%
Rattus norvegicus [3]
  ID/g: 4.74%
Rattus norvegicus [4]
  ID/g: 3.64%
Rattus norvegicus [5]
  ID/g: 8.66%
Rattus norvegicus [6]
  ID/g: 0.31%
Rattus norvegicus [7]
  ID/g: 0.15%
Rattus norvegicus [8]
  ID/g: 0.05%
Rattus norvegicus [9]
  ID/g: 0.04%
Rattus norvegicus [10]
  ID/g: 0.83%
Rattus norvegicus [11]
  ID/g: 0.72%
Rattus norvegicus [12]
  ID/g: 2.86%
Rattus norvegicus [13]
  ID/g: 0.66%
Rattus norvegicus [14]
  ID/g: 0.33%
Rattus norvegicus [15]
  ID/g: 0.1%
Rattus norvegicus [16]
  ID/g: 0.17%
Rattus norvegicus [17]
  ID/g: 0.37%
Rattus norvegicus [18]
  ID/g: 0.55%
Rattus norvegicus [19]
  ID/g: 2.93%
Rattus norvegicus [20]
  ID/g: 0.19%
Rattus norvegicus [21]
  ID/g: 0.22%
Rattus norvegicus [22]
  ID/g: 0.14%
Rattus norvegicus [23]
  ID/g: 0.84%
Rattus norvegicus [24]
  ID/g: 0.27%
Rattus norvegicus [25]
  ID/g: 0.38%
Rattus norvegicus [26]
  ID/g: 0.23%
Rattus norvegicus [27]
  ID/g: 0.28%
Rattus norvegicus [28]
  ID/g: 0.26%
Rattus norvegicus [29]
  ID/g: 0.4%
Rattus norvegicus [30]
  ID/g: 0.65%
Rattus norvegicus [31]
  ID/g: 0.77%
Rattus norvegicus [32]
  ID/g: 0.054%
Rattus norvegicus [33]
  ID/g: 1.87%
Rattus norvegicus [34]
  ID/g: 0.16%
